Tests used:
HL-60 [1] = assay: In vitro apoptotic activity in HL60 cells; type: functional, cell-based; conditions: Homo sapiens
Method in brief: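 HL60 cells (2 × 10^5 per well, RPMI 1640 + 10% FCS) given increasing drug concentrations for 48 h; apoptosis scored morphologically under fluorescence microscopy after acridine orange/ethidium bromide labelling (chromatin condensation, apoptotic bodies), also by propidium iodide hypotonic-citrate flow cytometry as pre-G0G1 events; AC50 = concentration giving apoptosis in 50% of cells.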

HL-60 [2] = assay: In vitro inhibition of HL60 cell proliferation; type: functional, cell-based; conditions: Homo sapiens
HL-60 [3] = assay: Effect on monocyte associated antigen CD14 expression in differentiating HL-60 cells; type: functional, Homo sapiens
Method in brief: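 HL60 cells (2 × 10^5) exposed to each retinoid for 6 days; differentiation scored by May Grunwald-Giemsa-stained cytospin morphology and two-colour direct immunofluorescence flow cytometry with FITC anti-human CD14 and PE anti-human CD11c mouse monoclonals, isotype antibodies as negative controls; value is % antigen-positive cells. Growth in RPMI 1640, 10% FCS, 37 °C, 5% CO2.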

SW 962 [4] = assay: (§1) Percentage efficacy for Beta RARE transactivation in SW962 cells; type: functional, Homo sapiens; parameters: concentration or dose not given beside the values
Method in brief: (§2)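 SW962 vulvar carcinoma cells (L15 medium, 10% FBS with <8 nM vitamin A) stably carrying RARE-tk-CAT reporter with endogenous receptors, treated 24 h in DMSO; CAT measured by ELISA, normalised to protein, triplicates; fold induction vs DMSO control. Efficacy = fold induction at highest concentration (10 µM) divided by that of 10 µM 9-cis-RA, ×100.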

SW 962 [5] = assay: Potency against beta RARE transactivation in SW962 cells; type: functional, Homo sapiens
Method in brief: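 Stably transfected SW962 RARE-tk-CAT reporter line treated 24 h with 10^-9 to 10^-5 M compound in DMSO, DMSO vehicle control; CAT protein by ELISA normalised to extract protein, triplicate treatments averaged to give fold RARE induction; EC50, the concentration for half-maximal activation, read from dose–response curves.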

HL-60 [6] = assay: Apoptotic activity in retinoic acid resistant HL60R cells; type: functional, cell-based; conditions: Homo sapiens
Method in brief: (§3)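 Cells were exposed to increasing drug concentrations for 48 h. Apoptosis was scored by fluorescence microscopy after acridine orange/ethidium bromide staining, with chromatin condensation and apoptotic bodies marking apoptotic cells and uniform ethidium staining marking necrosis. AC50 is the concentration inducing apoptosis in 50% of cells.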

HL-60 [7] = assay: Inhibition of retinoic acid resistant HL60R cell proliferation; type: functional, cell-based; conditions: Homo sapiens
Method in brief: (§4)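 Cells at 2 × 10^5 per well in 1 mL complete medium were exposed to increasing concentrations of each drug for 48 h. Viable cells were counted on a hemocytometer with trypan blue exclusion and expressed as percent of control proliferation. IC50 is the concentration giving 50% growth inhibition.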

HuT78 [8] = assay: Apoptotic activity in retinoic acid resistant HUT78 cell lines; type: functional, cell-based; conditions: Homo sapiens; method in brief: as §3
HuT78 [9] = assay: Inhibition of retinoic acid resistant HUT78 cell proliferation; type: functional, cell-based; conditions: Homo sapiens; method in brief: as §4
K562 [10] = assay: Apoptotic activity in retinoic acid resistant K562 cells; type: functional, cell-based; conditions: Homo sapiens; method in brief: as §3
K562 [11] = assay: Inhibition of retinoic acid resistant K562 cell proliferation; type: functional, cell-based; conditions: Homo sapiens; method in brief: as §4
SW 962 [12] = assay: as §1; type: functional, Homo sapiens; method in brief: as §2

SMILES	IC50 (HL-60 [2]) [µM]	AC50 (HL-60 [1]) [µM]	Activity (HL-60 [3]) [%]	Efficacy (SW 962 [4]) [%]	Potency (SW 962 [5]) [µM]	also measured
CC1(C)CCC(C)(C)c2cc(-c3cc(-c4ccc(C(=O)O)cc4)no3)ccc21	1	5		97.6	10	AC50 (HL-60 [6]): 4.2 µM; IC50 (HL-60 [7]): 1.4 µM; AC50 (HuT78 [8]): 1.5 µM; IC50 (HuT78 [9]): 0.8 µM; AC50 (K562 [10]): 4.8 µM; IC50 (K562 [11]): 2.3 µM
CC1(C)CCC(C)(C)c2cc(CNc3ccccc3C(=O)O)ccc21	49	88				
CN(Cc1ccc2c(c1)C(C)(C)CCC2(C)C)c1ccc(C(=O)O)cc1	58	95				
CC1(C)CCC(C)(C)c2cc(-c3cc(-c4ccc(C(=O)O)cc4)on3)ccc21	80	> 100	38.6	48	0.129	
CC1=C(/C=C/C(C)=C\C=C\C(C)=C\C(=O)O)C(C)(C)CCC1 [ALITRETINOIN]					0.0169	Efficacy (SW 962 [12]): 100%

Further lines, with some results ahead:

IC50 (HL-60 [2]) [µM]	SMILES	AC50 (HL-60 [1]) [µM]	Activity (HL-60 [3]) [%]	Efficacy (SW 962 [4]) [%]	Potency (SW 962 [5]) [µM]	also measured
68	CC1(C)CCC(C)(C)c2cc(C3=NOC(c4ccc(C(=O)O)cc4)C3)ccc21 (configuration not stated)	> 100	42.8	46.5	2.86	
75	CC1(C)CCC(C)(C)c2cc(C3CC(c4ccc(C(=O)O)cc4)=NO3)ccc21 (configuration not stated)	> 100	32.5	26.3	0.961	
40	CC1(C)CCC(C)(C)c2cc(CNc3ccc(C(=O)O)cc3)ccc21	70		64.5	0.671	
> 100	CC1(C)CCC(C)(C)c2cc(COc3ccc(C(=O)O)cc3)ccc21	> 100				
60	CC1(C)CCC(C)(C)c2cc(CNc3cccc(C(=O)O)c3)ccc21	99				
18	CC1=C(/C=C/C(C)=C/C=C/C(C)=C/C(=O)O)C(C)(C)CCC1 [TRETINOIN]	> 100	0			

— ChEMBL document CHEMBL1134528, “Heterocycle-containing retinoids. Discovery of a novel isoxazole arotinoid possessing potent apoptotic activity in multidrug and drug-induced apoptosis-resistant cells” (J Med Chem, 2001)
